PGC1a Ac signal: raises PGC1a acetylation signal in U2OS cells | actives 0.21% (n = 350,000) | U2OS PGC1a acetylation AlphaScreen, overnight | activation, % at 15.6 µM;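 active means every replicate reaching activation of at least 50%, whatever the mean replicate activation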;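 further: hits raise the AlphaScreen acetylation signal above neutral controls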
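detection = AlphaScreen lysate read | assay system = U2OS cells expressing flag-PGC1a plus GCN5 | input = 7000 cells/well | dosing = one concentration | times = compound overnight at 37 °C, each detection step 1 h RT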
Numbers without * were called inactive. The entries come from a sample that favours hits as a whole.

CC(=O)C1=C(O)C(=O)N(Cc2ccco2)C1c1cccc(F)c1 (stereo unspecified) was read as PGC1a Ac signal -51.
Screening O=C(N/N=C/C(Br)=C/c1ccccc1)c1cccs1 returned PGC1a Ac signal 166*.
CN(C)S(=O)(=O)N1CCC(Cc2ccccc2)CC1 was read as PGC1a Ac signal 62*.
`Cc1cc(SCC(=O)NC(=O)NCc2ccco2)nc2ccccc12` gave PGC1a Ac signal 85*.
`COc1cccc(S(=O)(=O)N[C@H]2CC[C@H](CC(=O)NCc3ccc(F)cc3)O[C@@H]2CO)c1` gave PGC1a Ac signal -55.
Screening Nc1c(C(=O)c2ccccc2)sc2nsc(SCCN3CCCC3)c12 returned PGC1a Ac signal 126*.
c1ccc(Sc2ccccn2)cc1 was read as PGC1a Ac signal -76.
Cc1cc(C)nc(N2CCC(C(=O)NCc3ccco3)CC2)n1 was read as PGC1a Ac signal -95.
`O=C1c2ccccc2C(=O)N1c1ccc(Cc2ccncc2)cc1` gave PGC1a Ac signal -56.
Screening O=C1Nc2cc(S(=O)(=O)N3CCCC3)ccc2N2CCCC12 (stereo unspecified) returned PGC1a Ac signal 95*.
CC(C)c1ccc(NC(=O)CCNS(=O)(=O)c2cccc3nonc23)cc1 was read as PGC1a Ac signal 53*.
Screening O=C(CSc1nc2cc(Cl)ccc2s1)NCC1CCCO1 (stereo unspecified) returned PGC1a Ac signal -52.
`NC(=O)C1CCCCc2c1[nH]c1ccc(Cl)cc21` (stereo unspecified) gave PGC1a Ac signal 664*.
For CCOCCn1c(N2CCN(c3ccccc3)CC2)nc2c1c(=O)n(C)c(=O)n2C the results were PGC1a Ac signal 54*.
Screening C[C@@H]1CCCCO[C@H](CN(C)C(=O)Cc2ccccc2)[C@H](C)CN([C@@H](C)CO)C(=O)c2cc(N(C)C)ccc2O1 returned PGC1a Ac signal -54.
`CN1C(=O)c2ccccc2C(C(=O)O)C1c1cccc([N+](=O)[O-])c1` (stereo unspecified) gave PGC1a Ac signal -44.
O=[N+]([O-])c1nn(-c2ccc(Cl)cc2)n(O)c1=NCc1ccncc1 was read as PGC1a Ac signal -46.
COc1cc(O)c(C(CC(=O)N2CCOCC2)c2ccc(N(C)C)cc2)c(OC)c1 (stereo unspecified) was read as PGC1a Ac signal -49.
CC(C)[C@H]1COCCS(=O)(=O)N1Cc1ccccc1F was read as PGC1a Ac signal -50.
For CCC(C)(C)NC(=O)c1ccc2c(c1)S(=O)(=O)c1ccccc1C2=O the results were PGC1a Ac signal -54.
`C[C@@](Cc1ccc(O)c(O)c1)(NN)C(=O)O` gave PGC1a Ac signal -62.
`CN(C)c1ccc(/C=N/N=C2/NC(=O)/C(=C/c3ccc([N+](=O)[O-])cc3)S2)cc1` gave PGC1a Ac signal 81*.
`C/C=C/c1ccc2c(c1)O[C@H](CN(C)C(=O)C1CC1)[C@H](C)CN([C@@H](C)CO)S2(=O)=O` gave PGC1a Ac signal -47.
For COc1ccc(C2c3c(-c4ccccc4O)n[nH]c3C(=O)N2CCc2ccc(OC)c(OC)c2)cc1 (stereo unspecified) the results were PGC1a Ac signal 63*.
`COc1ccc(CC(CC(=O)O)C(=O)Nc2ccc(OC)cc2)cc1` (stereo unspecified) gave PGC1a Ac signal 50*.
`O=C(CSc1nc(NS(=O)(=O)c2ccccc2)cc(=O)[nH]1)Nc1ccc(F)cc1` gave PGC1a Ac signal 69*.
For COc1ccc(NC(=O)C/C(C)=N/NC(=O)C(=O)NC(C)C)c(OC)c1 the results were PGC1a Ac signal -48.
For CC(C)(C)c1ccc(C(=O)NCCN2CCOCC2)cc1 the results were PGC1a Ac signal -65.
Screening CC(C)c1ccccc1NC(=O)Cn1c(-c2ccccc2Cl)nc2ccccc21 returned PGC1a Ac signal -43.
Screening O=C(NCC[C@@H]1CC[C@H](NS(=O)(=O)Cc2ccccc2)[C@H](CO)O1)C1CCC1 returned PGC1a Ac signal -61.
For O=S(=O)(Nc1cccc(CCc2ccccn2)c1)c1ccc2ccccc2c1 the results were PGC1a Ac signal -44.
`C[C@H](NC(=O)C[C@H]1C[C@@H]2c3cc(NC(=O)Nc4ccc(C(F)(F)F)cc4)ccc3O[C@@H]2[C@@H](CO)O1)c1ccccc1` gave PGC1a Ac signal -44.
Screening COc1ccc([N+](=O)[O-])c(S(=O)(=O)c2ccc(Cl)cc2)n1 returned PGC1a Ac signal -45.
Screening CCCOc1ccccc1-n1sc2c(c1=S)-c1cc(OC)cc3c1N(C(=O)C3=O)C2(C)C returned PGC1a Ac signal -49.
For O=C(NCC1CC1)Nc1ccccc1F the results were PGC1a Ac signal -83.
Screening O=C(N/N=C/C(Br)=C/c1ccccc1)c1n[nH]c2c1CCC2 returned PGC1a Ac signal 72*.
For O=C(CC(C(=O)O)c1c[nH]c2ccccc12)c1ccccc1 (stereo unspecified) the results were PGC1a Ac signal -81.
`Cc1cc(=O)[nH]c(NN)n1` gave PGC1a Ac signal -50.
For O=C(CSc1nc2c(sc3ccccc32)c(=O)n1CCc1ccccc1)NCc1ccco1 the results were PGC1a Ac signal -57.
For CCCCSCCCNC(=O)c1cn(C)c2ccc(S(=O)(=O)N3CCCC3)cc2c1=O the results were PGC1a Ac signal -10.
`Cc1ccc(O)c(NC(=O)c2ccc3c(c2)C(=O)N(CC(C)C)C3=O)c1` gave PGC1a Ac signal -44.
For Cc1noc(C)c1S(=O)(=O)N1CCCC(C(=O)NCC2CCCO2)C1 (stereo unspecified) the results were PGC1a Ac signal -50.
C(=C\c1ccccc1)/CN1CCN(C(c2ccnc3ccccc23)c2nnnn2C2CCCCC2)CC1 (stereo unspecified) was read as PGC1a Ac signal 65*.
`COc1ccccc1-c1ccc2c(c1)O[C@@H](CN(C)Cc1ccc3c(c1)OCO3)[C@@H](C)CN([C@H](C)CO)S2(=O)=O` gave PGC1a Ac signal 64*.
Cc1cc(C)c(C#N)c(N2CCN(c3ccccc3)CC2)n1 was read as PGC1a Ac signal -49.
Screening C#CC(=O)N(c1cc(OC)ccc1OC)C(C(=O)NC1CCCC1)c1cccs1 (stereo unspecified) returned PGC1a Ac signal -88.
`Cc1ccc(NCC(=O)N/N=C\C(Br)=C\c2ccccc2)cc1` gave PGC1a Ac signal 145*.
For Cc1nnc(Nc2ccc3c(c2)OCO3)c2ccccc12 the results were PGC1a Ac signal 84*.
Screening Cc1cc(C)nc(NC(=O)c2c(-c3ccccc3Cl)noc2C)n1 returned PGC1a Ac signal 77*.
Screening Cc1c(Cl)cccc1N=Cc1ccc([N+](=O)[O-])s1 returned PGC1a Ac signal 102*.
CN(Cc1ccccc1)S(=O)(=O)c1ccc(S(=O)(=O)N(Cc2ccc(F)cc2)C2CCCC2)cc1 was read as PGC1a Ac signal -44.
`CC1(C(=O)Nc2cccc(C#N)c2)CCN1C(=O)CCc1ccccc1` (stereo unspecified) gave PGC1a Ac signal -44.
Screening Fc1cccc(CN2C[C@@H]3N[C@H](C2)[C@@H]3c2ccc(-c3cccc(F)c3)cc2)c1 returned PGC1a Ac signal -99.
`COc1cccc(-c2ccc(C3[C@@H]4CN(Cc5ccccn5)C[C@H]3N4)cc2)c1` (stereo partly specified) gave PGC1a Ac signal 56*.
CC(=O)Nc1ccc(OS(=O)(=O)c2ccc(C)cc2C)cc1 was read as PGC1a Ac signal -48.
`O=C(C[C@H]1CC[C@@H](NC(=O)c2ccccc2)[C@H](CO)O1)Nc1ccc(-c2ccccc2)cc1` gave PGC1a Ac signal -44.

Source: PubChem BioAssay
